Data from ChEMBL document CHEMBL4014298, “Discovery of a series of 8-(1-phenylpyrrolidin-2-yl)-6-carboxamide-2-morpholino-4H-chromen-4-one as PI3Kβ/δ inhibitors for the treatment of PTEN-deficient tumours” (Bioorg Med Chem Lett, 2017).
≈ marks a conversion by molar mass, not a printed value. Calls of active or inactive are those of the source. The rule behind the calls is not given here.

How the values were obtained:
[1] = target: Phosphatidylinositol 3-kinase regulatory subunit beta (Homo sapiens, UniProt O00459); test: Inhibition of human PI3K p85beta (1 to 724 residues) by ADP Glo HTS assay
Sequence of Phosphatidylinositol 3-kinase regulatory subunit beta (O00459 whole entry, the tested form may be a part): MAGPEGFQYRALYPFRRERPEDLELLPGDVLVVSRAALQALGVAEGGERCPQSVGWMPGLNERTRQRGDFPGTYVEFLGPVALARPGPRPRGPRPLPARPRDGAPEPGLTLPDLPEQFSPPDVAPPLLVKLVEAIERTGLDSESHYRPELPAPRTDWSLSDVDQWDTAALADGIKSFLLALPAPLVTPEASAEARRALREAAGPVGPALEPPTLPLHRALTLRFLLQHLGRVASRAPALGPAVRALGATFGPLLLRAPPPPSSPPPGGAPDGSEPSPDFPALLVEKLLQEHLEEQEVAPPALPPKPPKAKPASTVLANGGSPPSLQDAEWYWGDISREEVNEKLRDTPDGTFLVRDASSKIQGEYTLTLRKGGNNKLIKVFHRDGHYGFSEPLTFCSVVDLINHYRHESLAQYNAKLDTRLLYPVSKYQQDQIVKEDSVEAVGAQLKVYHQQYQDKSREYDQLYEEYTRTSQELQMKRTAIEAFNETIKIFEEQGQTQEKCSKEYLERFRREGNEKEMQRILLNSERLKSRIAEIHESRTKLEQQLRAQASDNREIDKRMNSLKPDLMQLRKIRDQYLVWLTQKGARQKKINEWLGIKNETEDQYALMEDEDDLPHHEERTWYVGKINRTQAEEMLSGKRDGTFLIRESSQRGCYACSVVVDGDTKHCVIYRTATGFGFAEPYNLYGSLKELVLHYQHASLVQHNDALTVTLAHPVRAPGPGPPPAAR
Procedure, shortened: (§1)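 Lipid kinase selectivity assessed in a 15-kinase panel (Dundee University lipid kinase panel), IC50 determined.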

[2] = target: Phosphatidylinositol 4,5-bisphosphate 3-kinase catalytic subunit gamma isoform (Mus musculus, UniProt Q9JHG7); test: Inhibition of PI3Kgamma in mouse RAW264 cells assessed as decrease in AKT phosphorylation at Ser473; format: cell-based
Sequence of Phosphatidylinositol 4,5-bisphosphate 3-kinase catalytic subunit gamma isoform (Q9JHG7 whole entry, canonical isoform): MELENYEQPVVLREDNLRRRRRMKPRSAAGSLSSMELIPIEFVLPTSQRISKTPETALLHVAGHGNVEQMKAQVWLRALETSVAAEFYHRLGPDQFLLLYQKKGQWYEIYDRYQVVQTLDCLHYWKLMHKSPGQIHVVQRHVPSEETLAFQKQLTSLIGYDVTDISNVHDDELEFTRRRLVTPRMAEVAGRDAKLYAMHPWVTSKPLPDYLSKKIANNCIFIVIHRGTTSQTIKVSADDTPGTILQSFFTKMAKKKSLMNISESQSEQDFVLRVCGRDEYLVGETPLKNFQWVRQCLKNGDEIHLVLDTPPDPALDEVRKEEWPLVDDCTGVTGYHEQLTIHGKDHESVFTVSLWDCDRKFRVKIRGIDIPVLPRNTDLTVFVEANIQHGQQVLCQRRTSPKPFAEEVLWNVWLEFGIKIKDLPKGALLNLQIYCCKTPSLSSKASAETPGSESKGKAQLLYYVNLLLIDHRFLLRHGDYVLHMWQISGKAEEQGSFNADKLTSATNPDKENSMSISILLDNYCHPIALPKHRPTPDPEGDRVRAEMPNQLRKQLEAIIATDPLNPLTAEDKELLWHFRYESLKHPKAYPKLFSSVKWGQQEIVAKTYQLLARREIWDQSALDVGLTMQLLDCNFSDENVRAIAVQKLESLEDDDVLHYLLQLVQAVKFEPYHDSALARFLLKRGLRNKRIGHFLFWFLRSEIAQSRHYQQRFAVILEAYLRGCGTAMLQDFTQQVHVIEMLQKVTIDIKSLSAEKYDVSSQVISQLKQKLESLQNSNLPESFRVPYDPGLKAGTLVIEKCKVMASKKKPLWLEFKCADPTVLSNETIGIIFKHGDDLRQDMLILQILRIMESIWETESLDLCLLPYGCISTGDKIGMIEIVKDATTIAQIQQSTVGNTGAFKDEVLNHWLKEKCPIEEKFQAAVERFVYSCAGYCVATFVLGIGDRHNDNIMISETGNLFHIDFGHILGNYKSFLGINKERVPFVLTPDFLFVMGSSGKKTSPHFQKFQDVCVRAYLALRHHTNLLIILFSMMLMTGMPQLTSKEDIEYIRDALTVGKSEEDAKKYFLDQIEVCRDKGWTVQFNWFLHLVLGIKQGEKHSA
Procedure, shortened: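 Mouse monocytic RAW264 cells; inhibition of AKT Ser473 phosphorylation measured; single determination (n=1).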

[3] = Lipophilicity, log D of the compound at pH 7.4; conditions: buffer
[4] = target: Phosphatidylinositol 4,5-bisphosphate 3-kinase catalytic subunit beta isoform (Homo sapiens, UniProt P42338); test: Inhibition of PI3Kbeta in PTEN-deficient human MDA-MB-468 cells assessed as decrease in AKT phosphorylation at Ser473 measured after 2 hrs
[5] = Inhibition of PI3Kalpha mutant in human BT474 cells assessed as decrease in AKT phosphorylation at Thr308 after 2 hrs; format: cell-based; conditions: BT-474, 2 h
[6] = Apparent permeability across apical to basolateral side in human Caco2 cells; conditions: Caco-2
[7] = AUC in mouse at 30 umol/kg, po; format: ADME; conditions: in vivo
[8] = target: Phosphatidylinositol 4,5-bisphosphate 3-kinase catalytic subunit alpha isoform (Homo sapiens, UniProt P42336); test: Inhibition of recombinant human PI3Kalpha using PIP2 as substrate preincubated for 20 mins followed by substrate addition measured after 80 mins in presence of ATP by Kinase Glo luminescence assay
[9] = target: T1, Phosphatidylinositol 4,5-bisphosphate 3-kinase catalytic subunit delta isoform (Homo sapiens, UniProt O00329); test: Inhibition of PI3Kdelta in human JeKo1 B cells assessed as decrease in AKT phosphorylation at Ser473 measured after 1 hr; format: cell-based
T1 sequence (O00329 whole entry): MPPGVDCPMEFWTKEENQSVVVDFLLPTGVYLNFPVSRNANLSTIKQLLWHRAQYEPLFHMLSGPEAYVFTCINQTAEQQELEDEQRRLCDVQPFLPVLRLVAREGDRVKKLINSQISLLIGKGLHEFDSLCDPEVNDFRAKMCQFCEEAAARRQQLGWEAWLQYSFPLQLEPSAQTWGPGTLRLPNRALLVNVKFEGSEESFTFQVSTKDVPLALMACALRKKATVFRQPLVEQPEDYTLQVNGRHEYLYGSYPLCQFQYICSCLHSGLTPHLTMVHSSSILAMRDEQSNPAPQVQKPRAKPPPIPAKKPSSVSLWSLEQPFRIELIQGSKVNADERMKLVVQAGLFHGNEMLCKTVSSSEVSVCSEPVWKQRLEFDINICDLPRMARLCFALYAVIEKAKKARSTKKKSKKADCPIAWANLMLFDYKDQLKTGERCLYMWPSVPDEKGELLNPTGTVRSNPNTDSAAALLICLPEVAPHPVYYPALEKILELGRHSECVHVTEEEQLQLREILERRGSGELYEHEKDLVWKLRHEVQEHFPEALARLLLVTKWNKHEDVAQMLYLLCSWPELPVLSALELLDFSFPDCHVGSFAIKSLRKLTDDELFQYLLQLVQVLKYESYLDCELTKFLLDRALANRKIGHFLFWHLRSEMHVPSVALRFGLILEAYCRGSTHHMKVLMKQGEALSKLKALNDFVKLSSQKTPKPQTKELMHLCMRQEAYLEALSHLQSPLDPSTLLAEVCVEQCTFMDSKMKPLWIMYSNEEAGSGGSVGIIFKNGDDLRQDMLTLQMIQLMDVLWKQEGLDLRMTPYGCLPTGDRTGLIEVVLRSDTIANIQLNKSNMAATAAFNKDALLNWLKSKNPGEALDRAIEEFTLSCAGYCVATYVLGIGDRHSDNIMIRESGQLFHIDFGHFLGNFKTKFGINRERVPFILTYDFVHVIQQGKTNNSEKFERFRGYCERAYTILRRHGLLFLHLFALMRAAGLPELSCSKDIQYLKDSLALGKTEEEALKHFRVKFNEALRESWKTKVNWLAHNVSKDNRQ

[10] = Clearance in mouse blood at 5 umol/kg, iv or 30 umol/kg, po; format: ADME, organism-based
[11] = Clearance in dog blood at 4 umol/kg, iv or 10 umol/kg, po; format: ADME, organism-based, Canis lupus familiaris
[12] = Oral bioavailability in mouse blood at 30 umol/kg; format: ADME, organism-based
[13] = Oral bioavailability in dog blood at 10 umol/kg; format: ADME, organism-based, Canis lupus familiaris
[14] = Fraction unbound in mouse plasma; format: ADME, cell-free
Procedure, shortened: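 Plasma protein binding in mouse, dog or human plasma, reported as fraction unbound (%).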

[15] = Solubility of the compound in aqueous buffer at pH 6.5; format: physicochemical
Procedure, shortened: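 Solubility from crystalline solid in aqueous buffer, pH 6.5, µg/mL.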

Cytochrome P450 1A2 = Cytochrome P450 1A2 (Homo sapiens, UniProt P05177); test: Inhibition of CYP1A2 (unknown origin); format: ADME
Cytochrome P450 2D6 = Cytochrome P450 2D6 (Homo sapiens, UniProt P10635); test: Inhibition of CYP2D6 (unknown origin); format: ADME
Mus musculus = test: In vivo inhibition of AKT phosphorylation at Ser473 in nude mouse xenografted with PTEN-deficient human PC3 cells at 30 mg/kg, po administered as single dose measured after 30 mins to 8 hrs; format: functional, organism-based
Procedure, shortened: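 Single oral dose (100 or 30 mg/kg) to nude mice carrying PTEN-deficient PC3 prostate xenografts; tumour AKT Ser473 phosphorylation measured at 30 min, 2 h and 8 h, with free plasma concentration determined at same time points.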

[16] = target: Serine/threonine-protein kinase mTOR (Homo sapiens, UniProt P42345); test: Inhibition of mTOR (unknown origin)
[17] = target: Phosphatidylinositol 4-kinase beta (Homo sapiens, UniProt Q9UBF8); test: Inhibition of human PIK4Cbeta (1 to 801 residues) by ADP Glo HTS assay; procedure, shortened: as §1
Sequence of Phosphatidylinositol 4-kinase beta (Q9UBF8 whole entry, the tested form may be a part): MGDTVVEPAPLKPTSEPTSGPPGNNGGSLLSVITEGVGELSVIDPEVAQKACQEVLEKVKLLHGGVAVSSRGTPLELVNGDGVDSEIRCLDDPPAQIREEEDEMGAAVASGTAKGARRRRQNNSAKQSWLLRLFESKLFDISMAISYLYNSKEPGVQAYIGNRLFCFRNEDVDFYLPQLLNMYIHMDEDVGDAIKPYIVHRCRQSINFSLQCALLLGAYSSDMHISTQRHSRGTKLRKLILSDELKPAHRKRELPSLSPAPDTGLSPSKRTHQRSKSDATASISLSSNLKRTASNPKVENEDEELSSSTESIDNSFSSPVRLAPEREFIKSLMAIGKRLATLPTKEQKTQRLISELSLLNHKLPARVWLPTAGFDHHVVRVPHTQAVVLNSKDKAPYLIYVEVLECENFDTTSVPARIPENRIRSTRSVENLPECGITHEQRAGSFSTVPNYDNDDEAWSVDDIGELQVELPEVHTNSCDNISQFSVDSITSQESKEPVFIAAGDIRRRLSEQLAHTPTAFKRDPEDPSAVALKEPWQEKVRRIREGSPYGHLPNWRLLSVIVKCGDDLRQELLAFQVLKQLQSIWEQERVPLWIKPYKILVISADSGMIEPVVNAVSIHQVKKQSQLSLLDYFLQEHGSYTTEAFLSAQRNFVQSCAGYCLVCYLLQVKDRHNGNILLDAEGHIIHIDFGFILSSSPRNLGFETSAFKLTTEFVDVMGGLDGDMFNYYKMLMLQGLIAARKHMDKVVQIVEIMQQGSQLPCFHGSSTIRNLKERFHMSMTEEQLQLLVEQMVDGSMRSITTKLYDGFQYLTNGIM

Sphingosine kinase 2 = Sphingosine kinase 2 (Homo sapiens, UniProt Q9NRA0); test: Inhibition of human SPHK 2 (1 to 654 residues) by ADP Glo HTS assay; procedure, shortened: as §1
Sequence of Sphingosine kinase 2 (Q9NRA0 whole entry, the tested form may be a part): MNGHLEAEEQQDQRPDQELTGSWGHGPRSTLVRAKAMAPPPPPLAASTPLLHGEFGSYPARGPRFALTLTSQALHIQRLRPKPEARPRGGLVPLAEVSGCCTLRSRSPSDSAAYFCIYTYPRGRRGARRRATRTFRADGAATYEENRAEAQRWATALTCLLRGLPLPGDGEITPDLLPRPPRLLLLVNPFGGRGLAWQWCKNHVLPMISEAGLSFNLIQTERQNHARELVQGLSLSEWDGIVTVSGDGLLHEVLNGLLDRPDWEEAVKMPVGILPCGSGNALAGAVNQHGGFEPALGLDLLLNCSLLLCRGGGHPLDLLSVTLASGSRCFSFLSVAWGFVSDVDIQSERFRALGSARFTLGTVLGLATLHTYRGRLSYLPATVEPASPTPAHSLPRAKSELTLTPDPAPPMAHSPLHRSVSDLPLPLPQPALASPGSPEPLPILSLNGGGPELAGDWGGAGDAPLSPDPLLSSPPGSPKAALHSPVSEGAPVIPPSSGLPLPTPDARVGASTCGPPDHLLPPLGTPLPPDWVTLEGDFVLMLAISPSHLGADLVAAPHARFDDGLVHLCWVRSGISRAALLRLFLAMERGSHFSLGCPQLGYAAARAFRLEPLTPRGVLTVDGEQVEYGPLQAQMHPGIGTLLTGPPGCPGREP

Choline kinase alpha = Choline kinase alpha (Homo sapiens, UniProt P35790); test: Inhibition of human CHKalpha (1 to 457 residues) by ADP Glo HTS assay; procedure, shortened: as §1
Sequence of Choline kinase alpha (P35790 whole entry, the tested form may be a part): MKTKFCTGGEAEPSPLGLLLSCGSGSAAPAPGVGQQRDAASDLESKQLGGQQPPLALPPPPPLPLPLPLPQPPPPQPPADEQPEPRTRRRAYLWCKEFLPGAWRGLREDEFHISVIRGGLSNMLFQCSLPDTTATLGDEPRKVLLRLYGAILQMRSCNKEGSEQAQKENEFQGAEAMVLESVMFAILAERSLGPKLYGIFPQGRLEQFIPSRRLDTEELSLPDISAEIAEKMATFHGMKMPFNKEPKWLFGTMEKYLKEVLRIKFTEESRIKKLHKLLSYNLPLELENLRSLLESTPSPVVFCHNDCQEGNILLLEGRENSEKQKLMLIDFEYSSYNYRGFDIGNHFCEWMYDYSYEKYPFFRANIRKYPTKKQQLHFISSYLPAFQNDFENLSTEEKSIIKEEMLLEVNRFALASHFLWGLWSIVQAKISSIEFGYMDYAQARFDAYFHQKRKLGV

[18] = target: Diacylglycerol kinase zeta (Homo sapiens, UniProt Q13574); test: Inhibition of human DGKzeta (1 to 929 residues) by ADP Glo HTS assay; procedure, shortened: as §1
Sequence of Diacylglycerol kinase zeta (Q13574 whole entry, the tested form may be a part): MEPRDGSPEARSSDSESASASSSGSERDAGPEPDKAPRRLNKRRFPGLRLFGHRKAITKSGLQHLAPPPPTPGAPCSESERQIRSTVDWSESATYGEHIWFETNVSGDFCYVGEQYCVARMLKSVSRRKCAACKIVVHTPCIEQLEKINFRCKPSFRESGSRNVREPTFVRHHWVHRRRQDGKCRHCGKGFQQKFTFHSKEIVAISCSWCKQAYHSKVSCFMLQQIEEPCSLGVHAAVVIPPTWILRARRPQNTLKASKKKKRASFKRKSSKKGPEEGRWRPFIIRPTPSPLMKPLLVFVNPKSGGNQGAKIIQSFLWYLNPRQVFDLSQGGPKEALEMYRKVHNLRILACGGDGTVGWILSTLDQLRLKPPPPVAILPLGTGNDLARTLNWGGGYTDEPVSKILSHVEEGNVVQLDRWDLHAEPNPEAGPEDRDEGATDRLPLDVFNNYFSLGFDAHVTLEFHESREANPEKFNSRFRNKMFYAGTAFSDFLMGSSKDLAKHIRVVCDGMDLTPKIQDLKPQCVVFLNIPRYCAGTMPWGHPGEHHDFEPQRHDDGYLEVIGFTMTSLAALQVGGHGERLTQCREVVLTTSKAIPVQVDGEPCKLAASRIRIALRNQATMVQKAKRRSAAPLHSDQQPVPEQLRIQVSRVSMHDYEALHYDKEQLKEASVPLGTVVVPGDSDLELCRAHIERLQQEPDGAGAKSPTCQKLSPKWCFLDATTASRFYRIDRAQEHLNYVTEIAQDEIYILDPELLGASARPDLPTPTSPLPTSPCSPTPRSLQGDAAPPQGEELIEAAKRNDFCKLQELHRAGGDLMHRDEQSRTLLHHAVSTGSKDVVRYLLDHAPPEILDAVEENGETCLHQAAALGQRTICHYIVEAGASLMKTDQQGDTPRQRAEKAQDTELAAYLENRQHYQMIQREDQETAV

[19] = target: Phosphatidylinositol 3-kinase regulatory subunit alpha (Homo sapiens, UniProt P27986); test: Inhibition of human PI3K p85alpha (1 to 724 residues) by ADP Glo HTS assay; procedure, shortened: as §1
[20] = target: Phosphatidylinositol 4,5-bisphosphate 3-kinase catalytic subunit alpha isoform (Homo sapiens, UniProt P42336, E542K); test: Inhibition of human PI3Kalpha (2 to 1068 residues)/p85 (1 to 724 residues) E542K mutant by ADP Glo HTS assay; procedure, shortened: as §1

O=C(c1cc([C@H]2CCCN2c2cc(F)cc(F)c2)c2oc(N3CCOCC3)cc(=O)c2c1)N1CCOCC1
IC50 [1]: > 50 µM | IC50 [2]: 1.5 µM | logD [3]: 2.5 | IC50 [4]: 0.0011 µM | IC50 [5]: 0.14 µM | Papp A→B [6]: 18 ×10⁻⁶ cm/s | AUC [7]: 2.8 µM·h | IC50 [8]: 0.013 µM | IC50 [9]: 0.014 µM | clearance [10]: 60 mL/min/kg | clearance [11]: 23 mL/min/kg | bioavailability [12]: 26% | bioavailability [13]: 29% | fraction unbound [14]: 0.19 | solubility [15]: 230 µg/mL (≈ 438 µM) | IC50 (Cytochrome P450 1A2): > 30 µM | IC50 (Cytochrome P450 2D6): > 30 µM | inhibition (Mus musculus): Active | IC50 [16]: 42 µM | IC50 [17]: > 50 µM | IC50 (Sphingosine kinase 2): > 50 µM | IC50 (Choline kinase alpha): > 50 µM | IC50 [18]: > 50 µM | IC50 [19]: > 50 µM | IC50 [20]: > 50 µM
